Experimental data reported in PubChem BioAssay.
Inconclusive results are not listed.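 How the source made its calls, unless noted: active means inhibition over a set limit, the all-compound mean plus 3 SD, in both replicate runs; inconclusive means over that limit in just one replicate run; inactive means at or under that limit in both runs.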

Key:
[1] = S. cerevisiae growth inhibition in permissive medium (OD615), pilot counter-assay for S. cerevisiae lifespan shortening project, permissive growth control (AID 705;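 active means growth inhibition above 25% in both replicates, a cutoff set 3 SD above the mean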); settings: OD615, 24 h, at 10 µM, active compounds read high
How it was run: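 Test system: Saccharomyces cerevisiae strain carrying genetically modified DeaD replicative-lifespan system; buffer or medium: SC raffinose/galactose permissive medium; dosing: one dose 10 µM, DMSO 0.25% final; times: 24 h exposure, 30 °C; measured by: OD at 615 nm; read-out basis: growth inhibition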

[2] = S. cerevisiae growth inhibition in restrictive medium, OD615, pilot screen, restrictive growth control, yeast lifespan reduction project (AID 706;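 active means growth inhibition above a set limit, 3 SD over mean compound inhibition, in both replicates, cut at about 43% in these data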;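 further: modified DeaD lifespan yeast strain shifted to restrictive glucose medium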); settings: OD615, 48 h, at 10 µM, active compounds read high
How it was run: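 material = engineered S. cerevisiae DeaD strain | buffer or medium = glucose-based CSMM-D restrictive medium | dosing = one concentration, 10 µM final, 0.25% DMSO | schedule = 4 h pre-growth plus 48 h compound exposure, 30 °C | detection = OD615 absorbance reading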

[3] = doxorubicin toxicity protection in MRP-1 cells – H69AR cells, CellTiter-Glo, duplicate, MRP-1 activator project, pilot screen (AID 807;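 active means viability increase at or above a cutoff of the median across tested compounds plus 3 SD, cut at about 8.5% in these data, passing the limit was not always enough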;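 further: compound pretreatment 18-22 h then 72 h combined with doxorubicin; 0% = doxorubicin alone and 100% = vehicle without doxorubicin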); settings: H69AR viability with doxorubicin, CellTiter-Glo luminescence; at 10 µM; active compounds read high
[4] = viability of HCT116 without oncogenic beta-catenin – human colon tumor cells, pilot screen (AID 823;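 active means cell viability at or below a set limit in both duplicate runs, the limit being the all-compound median minus 4 SD, cut at about 23% in these data, passing the limit was not always enough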;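 further: 0% = wells killed by 20 µM Hyamine and 100% = untreated DMSO cell wells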); settings: HCT116 beta-catenin knockout viability, CellTiter-Glo, 60 h; at 10 µM; active compounds read low
[5] = viability of PTEN-null HCT116 cells – cell-based, HCT116 clonal line, CellTiter-Glo, pilot screen (AID 824;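 active means viability at or below 27.92% in each of two runs, the all-compound median minus 4 SD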;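 further: 0% = 20 µM Hyamine control and 100% = vehicle cell control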); settings: HCT116 PTEN-deleted viability, 60 h, at 10 µM, active compounds read low
[6] = RAM pathway blockade in budding yeast – dse1pr::URA3 reporter, 5-FOA selection, pilot screen (AID 869);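 further: 0% = DMSO wells with no growth and 100% = 10 µM 1-NA-PP1 with full growth; RAM network block rescues cells from 5-FOA so hits raise OD615 growth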; settings: S. cerevisiae dse1pr::URA3 5-FOA growth, OD615, 2 d; at 10 µM; active compounds read high; strain carries analog-sensitive mutant Cbk1 kinase
[7] = RAM signaling pathway blockade in yeast – S. cerevisiae, Pdr1DBD-CYC8 efflux-inhibited sensitized strain, primary screen (AID 1298;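 active means RAM network inhibition above 8.4% in each of two replicates, 3 SD over the compound average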;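 further: 0% = DMSO untreated cells without growth and 100% = 10 µM 1-NA-PP1 full growth; higher means more yeast growth rescued from 5-FOA killing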); settings: S. cerevisiae cbk1-as DSE1-URA3 strain, 5-FOA growth OD615, 2 d; at 50 µM; active compounds read high

CCOC(=O)C1C(=O)CC(C)(O)C(C(=O)OCC)C1c1cccs1 (configuration not stated)
inactive: growth inhibition [1] -3.39% | growth inhibition [2] -20.4% | viability increase [3] -2.92% | viability [4] 90% | viability [5] 89.2% | inhibition [6] 2.07% | RAM network inhibition [7] 4.69%

CCOc1ccc(C2CC(c3cccc(OC)c3)n3nc(N)nc3N2)cc1 (configuration not stated)
inactive: growth inhibition [1] 0.02% | growth inhibition [2] 5.62% | viability increase [3] 0.88% | viability [4] 109% | viability [5] 92.3% | inhibition [6] 0.875% | RAM network inhibition [7] 4.58%

O=C(CN1c2cccc3cccc(c23)S1(=O)=O)NCc1ccc2c(c1)OCO2
inactive: growth inhibition [1] -1.29% | growth inhibition [2] -6.94% | viability increase [3] -3.03% | viability [4] 89.2% | viability [5] 82.6% | inhibition [6] 1.05% | RAM network inhibition [7] 5.12%

CN(Cc1ccccc1)S(=O)(=O)c1ccc2[nH]c(=O)oc2c1
inactive: growth inhibition [1] -17.3% | growth inhibition [2] -30.6% | viability increase [3] -0.12% | viability [4] 109% | viability [5] 96% | inhibition [6] 0.425% | RAM network inhibition [7] 5.4%

CCOC(=O)Cn1c(CN2CC(C)OC(C)C2)nc2c1c(=O)n(C)c(=O)n2C (configuration not stated)
inactive: growth inhibition [1] 3.12% | growth inhibition [2] 8.5% | viability increase [3] 0.25% | viability [4] 95.2% | viability [5] 95% | inhibition [6] -0.31% | RAM network inhibition [7] -1.12%

COc1cccc(NS(=O)(=O)c2cn(C)c(=O)n(C)c2=O)c1
inactive: growth inhibition [1] -11% | growth inhibition [2] -3.64% | viability increase [3] -0.89% | viability [4] 93.7% | viability [5] 92.9% | inhibition [6] 2.42% | RAM network inhibition [7] 0.89%

CCOC(=O)C1CCN(C(=O)CN(c2ccc(OC)cc2)S(=O)(=O)c2c(C)nn(C)c2C)CC1
inactive: growth inhibition [1] -3.58% | growth inhibition [2] -3.18% | viability increase [3] -0.02% | viability [4] 98.7% | viability [5] 104% | inhibition [6] 1.46% | RAM network inhibition [7] 2.69%

CN(CC(=O)N1CC=C(c2ccccc2)CC1)S(=O)(=O)c1ccc2c(c1)c(=O)n(C)c(=O)n2C
inactive: growth inhibition [1] -1.64% | growth inhibition [2] -12.2% | viability increase [3] -3.46% | viability [4] 94.1% | viability [5] 80.3% | inhibition [6] 0.26% | RAM network inhibition [7] 5.04%

Cc1csc2nc(CNS(=O)(=O)c3ccc(-c4ccccc4)cc3)cn12
inactive: growth inhibition [1] -8.76% | growth inhibition [2] 7% | viability increase [3] -1.09% | viability [4] 90.2% | viability [5] 93.7% | inhibition [6] 0.94% | RAM network inhibition [7] 4.87%

CCOc1ccc(C(F)(F)F)cc1NC(C)=O
inactive: growth inhibition [1] -6.15% | growth inhibition [2] -9.57% | viability increase [3] -3.24% | viability [4] 90.4% | viability [5] 90.3% | inhibition [6] 0.62% | RAM network inhibition [7] 3.29%

CCOC(=O)N1CCC(N2CC34C=CC(O3)C(C(=O)Nc3ccc(OCC)cc3)C4C2=O)CC1 (configuration not stated)
inactive: growth inhibition [1] 0.885% | growth inhibition [2] 0.91% | viability increase [3] 2.9% | viability [4] 108% | viability [5] 112% | inhibition [6] 0.595% | RAM network inhibition [7] 3.14%

COC(=O)c1nc2n(n1)C(c1cccc(Cl)c1)C1=C(CCCC1=O)N2 (configuration not stated)
inactive: growth inhibition [1] -4.09% | growth inhibition [2] 7.08% | viability increase [3] -2.99% | viability [4] 98.1% | viability [5] 95.3% | inhibition [6] 0.155% | RAM network inhibition [7] 1.89%

Cc1ccccc1OCc1nc(-c2ccc(-n3cccc3)cc2)no1
inactive: growth inhibition [1] -22.8% | growth inhibition [2] -18.9% | viability increase [3] -0.53% | viability [4] 81.3% | viability [5] 84% | inhibition [6] 2% | RAM network inhibition [7] 5.61%

CCCCn1c(=O)[nH]c2ccccc21
inactive: growth inhibition [1] -4.76% | growth inhibition [2] -21.1% | viability increase [3] -1.44% | viability [4] 106% | viability [5] 104% | inhibition [6] 1.69% | RAM network inhibition [7] 2.05%

Cc1ccnc(SCCn2c(N3CCN(c4ccccc4)CC3)nc3c2c(=O)[nH]c(=O)n3C)n1
inactive: growth inhibition [1] -8.81% | growth inhibition [2] 5.83% | viability increase [3] -3.59% | viability [4] 89.4% | viability [5] 76.8% | inhibition [6] 2.09% | RAM network inhibition [7] 4.01%

COc1ccccc1C(=O)n1nc(-c2cccnc2)nc1N
inactive: growth inhibition [1] -10.2% | growth inhibition [2] -5.6% | viability increase [3] -0.72% | viability [4] 106% | viability [5] 105% | inhibition [6] 2.24% | RAM network inhibition [7] 0.59%

CCOC(=O)C(C)Sc1nnc(Cc2cc(=O)[nH]c(=O)[nH]2)n1-c1cccc(OC)c1 (configuration not stated)
inactive: growth inhibition [1] -8.94% | growth inhibition [2] -10% | viability increase [3] 0.04% | viability [4] 101% | viability [5] 96.9% | inhibition [6] 0.395% | RAM network inhibition [7] -1.47%

COc1ccc(NC(=O)C2CCN(S(=O)(=O)c3ccc(OC)c(OC)c3)CC2)c(OC)c1
inactive: growth inhibition [1] -1.19% | growth inhibition [2] 4.12% | viability increase [3] -0.83% | viability [4] 94.7% | viability [5] 88.6% | inhibition [6] 1% | RAM network inhibition [7] 1.41%

COCCN1C=C(C(=O)OC)C(c2ccc(OC)c(OC)c2)C(C(=O)OC)=C1
inactive: growth inhibition [1] -4.43% | growth inhibition [2] -9.06% | viability increase [3] -0.95% | viability [4] 98% | viability [5] 100% | inhibition [6] 1.43% | RAM network inhibition [7] -0.97%

Cc1cc(-c2ccco2)n(CC(=O)NCc2ccco2)n1
inactive: growth inhibition [1] -3.72% | growth inhibition [2] -9.28% | viability increase [3] -2.82% | viability [4] 100% | viability [5] 100% | inhibition [6] 0.355% | RAM network inhibition [7] 2.47%

Cc1ccccc1-c1nnc(-c2ccccc2)o1
inactive: growth inhibition [1] -0.03% | growth inhibition [2] -4.75% | viability increase [3] -4.15% | viability [4] 80.9% | viability [5] 83.1% | inhibition [6] 1.82% | RAM network inhibition [7] 0.2%

CC(C)(C)c1nc(CN2CCCCC2)cc(CN2CCCCC2)c1O
inactive: growth inhibition [1] -13.8% | growth inhibition [2] -12.6% | viability increase [3] -5.26% | viability [4] 70.8% | viability [5] 76.2% | inhibition [6] 0.505% | RAM network inhibition [7] 1.19%

COc1cccc2c(=O)n(CC(=O)NC3CCCC3)ccc12
inactive: growth inhibition [1] -19.3% | growth inhibition [2] -5.62% | viability increase [3] -1.22% | viability [4] 99.1% | viability [5] 94% | inhibition [6] -0.215% | RAM network inhibition [7] 3.83%

O=C1C(O)CC2c3ccccc3CC3(CCCC3)N12 (configuration not stated)
inactive: growth inhibition [1] -14.1% | growth inhibition [2] -11.3% | viability increase [3] -0.65% | viability [4] 99.4% | viability [5] 90.4% | inhibition [6] 0.65% | RAM network inhibition [7] 8.18%

COc1cccc(CNC(=O)Cn2cc3c(n2)CCCC3)c1
inactive: growth inhibition [1] -7.1% | growth inhibition [2] 4.65% | viability increase [3] 0.16% | viability [4] 100% | viability [5] 93.2% | inhibition [6] 1.44% | RAM network inhibition [7] 3.05%

O=C1c2ccccc2C(=O)N1CCc1nc2ccccc2c(=O)n1CCCn1ccnc1
inactive: growth inhibition [1] -3.21% | growth inhibition [2] 11% | viability increase [3] -2.41% | viability [4] 95.5% | viability [5] 97% | inhibition [6] 2.01% | RAM network inhibition [7] 2.2%

CCN1CCN(C(C(=O)NC2CCCC2)c2ccc(Cl)cc2)CC1 (configuration not stated)
inactive: growth inhibition [1] -14.8% | growth inhibition [2] 0.47% | viability increase [3] -4.44% | viability [4] 93.9% | viability [5] 93.1% | inhibition [6] 1.02% | RAM network inhibition [7] 3.71%

CCOC(=O)N1CCN(CC(=O)c2ccc3c(c2)CCN3C(C)=O)CC1
inactive: growth inhibition [1] 0.355% | growth inhibition [2] -1.94% | viability increase [3] -1.31% | viability [4] 100% | viability [5] 96.6% | inhibition [6] 2.14% | RAM network inhibition [7] 6.23%

COc1ccc(N2CCN(C3CC(=O)N(C)C3=O)CC2)cc1 (configuration not stated)
inactive: growth inhibition [1] -3.33% | growth inhibition [2] 2.79% | viability increase [3] -0.79% | viability [4] 103% | viability [5] 100% | inhibition [6] 1.95% | RAM network inhibition [7] 4.13%

Cn1cc(SCC(=O)Nc2ccc3c(c2)OCO3)c2ccccc21
inactive: growth inhibition [1] -6.75% | growth inhibition [2] -9.39% | viability increase [3] -2.72% | viability [4] 100% | viability [5] 92.9% | inhibition [6] 1.69% | RAM network inhibition [7] 2.23%

COCCNC(=O)C1c2cc(OC)c(OC)cc2C(=O)N(C)C1c1cccnc1 (configuration not stated)
inactive: growth inhibition [1] -5.99% | growth inhibition [2] -8.46% | viability increase [3] 0.41% | viability [4] 91.3% | viability [5] 92% | inhibition [6] -0.34% | RAM network inhibition [7] 5.06%

Nc1cccc(C(=O)Nc2ccc3nc(-c4cccnc4)[nH]c3c2)c1
inactive: growth inhibition [1] -2% | growth inhibition [2] -4.3% | viability increase [3] -1.88% | viability [4] 109% | viability [5] 102% | inhibition [6] 2.84% | RAM network inhibition [7] 6.1%

O=C(OCCN1C(=O)c2ccccc2C1=O)c1cccs1
inactive: growth inhibition [1] -5.91% | growth inhibition [2] -1.62% | viability increase [3] -1.54% | viability [4] 104% | viability [5] 100% | inhibition [6] 0.61% | RAM network inhibition [7] 2.97%

CCn1c(=NC(=O)CN2C(=O)CCC2=O)sc2c(C)cc(C)cc21
inactive: growth inhibition [1] -13.1% | growth inhibition [2] -2.35% | viability increase [3] -4.23% | viability [4] 92.2% | viability [5] 91.2% | inhibition [6] 0.505% | RAM network inhibition [7] 6.51%

CCCn1c(CNc2ccc(Br)cc2)nc2ccccc21
inactive: growth inhibition [1] -11.7% | growth inhibition [2] -9.32% | viability increase [3] -3.5% | viability [4] 88.2% | viability [5] 82.7% | inhibition [6] 1.47% | RAM network inhibition [7] 1.62%

COCCOC(=O)C1=C(C)NC2=C(C(=O)CCC2)C1c1ccc(N(C)C)cc1 (configuration not stated)
inactive: growth inhibition [1] -4.38% | growth inhibition [2] -19.9% | viability increase [3] -1.53% | viability [4] 98.6% | viability [5] 93.4% | inhibition [6] 0.975% | RAM network inhibition [7] 4.47%
